Reference: ChEMBL document CHEMBL5346884, “Discovery, synthesis and mechanism study of 2,3,5-substituted [1,2,4]-thiadiazoles as covalent inhibitors targeting 3C-Like protease of SARS-CoV-2” (Eur J Med Chem, 2023)

Assays:
[1] = molecular target: T1, Replicase polyprotein 1ab (Severe acute respiratory syndrome coronavirus 2, UniProt P0DTD1); assay: Inhibition of full-length recombinant SARS-CoV-2 3CL protease expressed in Escherichia coli BL21 (DE3) cells using fluorogenic MCA-AVLQSGFR-Lys (Dnp)-Lys-NH2 substrate preincubated for 10 mins followed by substrate addition measured for 3.5 mins by FRET assay
[2] = tested on: Vero C1008; assay: Cytotoxicity against African green monkey Vero E6 cells incubated for 24 hrs by WST-8 assay; format: toxicity, cell-based; conditions: chlorocebus sabaeus, vero c1008, 24 h
In short: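 Vero E6 cells grown in DMEM with 10% FBS at 37 °C, 5% CO₂. Compounds tested as 2-fold dilutions, 9 concentrations, in DMEM with 2% FBS, triplicate per concentration, for 24 h. WST-8 added and absorbance read at 450 nm after 0.5–1 h. Viability expressed relative to DMSO control.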

[3] = molecular target: Chymotrypsin (Homo sapiens, UniProt Q99895+P17538+P40313+Q6GPI1); assay: Inhibition of chymotrypsin (unknown origin) using N-succinyl-AAPF-AMC as substrate preincubated for 10 mins followed by substrate addition measured for 10 mins by fluorescence based assay; format: protein assay
In short: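 Chymotrypsin at 5 nM final with serially diluted compound in PBS pH 7.4, incubated 10 min. N-succinyl-AAPF-AMC added at 10 μM final. Fluorescence (ex 380/em 460 nm) read every 1 min for 10 min. Rates relative to DMSO.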

[4] = molecular target: Procathepsin L (Homo sapiens, UniProt P07711); assay: Inhibition of human Cathepsin L using Z-VVR-AMC as substrate measured for 10 mins by fluorescence based assay
Chain of Procathepsin L (P07711 whole entry): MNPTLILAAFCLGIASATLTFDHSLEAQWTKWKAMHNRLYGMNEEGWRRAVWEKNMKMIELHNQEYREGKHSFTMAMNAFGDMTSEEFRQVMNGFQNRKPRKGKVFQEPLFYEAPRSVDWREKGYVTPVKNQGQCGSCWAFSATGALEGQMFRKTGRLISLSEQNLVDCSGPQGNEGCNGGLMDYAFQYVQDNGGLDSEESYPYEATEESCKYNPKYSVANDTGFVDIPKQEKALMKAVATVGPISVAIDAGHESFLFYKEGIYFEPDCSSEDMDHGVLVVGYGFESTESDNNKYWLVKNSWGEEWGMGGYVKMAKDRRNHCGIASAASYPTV

[5] = molecular target: Cathepsin B (Homo sapiens, UniProt P07858); assay: Inhibition of human Cathepsin B using Z-RR-AMC as substrate preincubated for 30 mins followed by substrate addition measured for 10 mins by FRET assay
In short: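 Cathepsin B (0.25 units) with compound in 20 mM sodium acetate pH 5.5, 1 mM EDTA, 2 mM DTT, incubated 30 min at ambient temperature. Z-RR-AMC added at 1 μM final. Fluorescence (ex 340/em 440 nm) read every 1 min for 10 min. Rates relative to DMSO.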

[6] = molecular target: T1, Replicase polyprotein 1ab; assay: Inhibition of SARS-CoV-2 PLpro using RLRGG-AMC substrate preincubated for 30 mins followed by substrate addition measured for 5 mins by fluorescence based assay
In short: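 PLpro at 50 nM with serially diluted compound in 50 mM HEPES pH 7.5, 0.1 mg/mL BSA, incubated 30 min. RLRGG-AMC added to 20 μM final. Fluorescence (ex 360/em 460 nm) read every 1 min for 5 min. Rates compared with DMSO control.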

[7] = tested on: SARS-CoV-2; assay: Antiviral activity against SARS-CoV-2 infected in African green monkey Vero E6 cells assessed as reduction in viral replication incubated for 24 hrs by qRT-PCR analysis; format: functional, organism-based; conditions: Severe acute respiratory syndrome coronavirus 2, Vero C1008, 24 h
[8] = molecular target: Replicase polyprotein 1ab (Severe acute respiratory syndrome coronavirus 2) (UniProt P0DTD1); assay: Binding affinity to full-length recombinant SARS-CoV-2 3CL protease expressed in Escherichia coli BL21 (DE3) cells assessed as Gibbs free energy change by MM-GBSA method
[9] = molecular target: T1, Replicase polyprotein 1ab; assay: Inhibition of full-length recombinant SARS-CoV-2 3CL protease expressed in Escherichia coli BL21 (DE3) cells using fluorogenic MCA-AVLQSGFR-Lys (Dnp)-Lys-NH2 substrate preincubated for 10 mins followed by substrate addition measured immediately by FRET assay
In short: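 FRET assay: 50 nM protease (final) in 50 mM Tris–HCl pH 7.3, 1 mM EDTA, with serially diluted compound. Compound–enzyme preincubation was 10 min in the standard assay, and 0, 5, 10 or 20 min in the time-dependence test. Substrate added at 10 μM final. Fluorescence (ex 320/em 405 nm) read every 35 s for 3.5 min. Initial rates normalised to DMSO control.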

[10] = molecular target: T1, Replicase polyprotein 1ab; assay: Inhibition of full-length recombinant SARS-CoV-2 3CL protease expressed in Escherichia coli BL21 (DE3) cells using fluorogenic MCA-AVLQSGFR-Lys (Dnp)-Lys-NH2 substrate preincubated for 10 mins followed by substrate addition measured after 20 mins by FRET assay
[11] = molecular target: T1, Replicase polyprotein 1ab; assay: Inhibition of full-length recombinant SARS-CoV-2 3CL protease expressed in Escherichia coli BL21 (DE3) cells using fluorogenic MCA-AVLQSGFR-Lys (Dnp)-Lys-NH2 substrate preincubated for 10 mins followed by substrate addition measured after 5 mins by FRET assay
[12] = molecular target: T1, Replicase polyprotein 1ab; assay: Inhibition of full-length recombinant SARS-CoV-2 3CL protease expressed in Escherichia coli BL21 (DE3) cells using fluorogenic MCA-AVLQSGFR-Lys (Dnp)-Lys-NH2 substrate preincubated for 10 mins followed by substrate addition measured after 10 mins by FRET assay
[13] = molecular target: T1, Replicase polyprotein 1ab; assay: Binding affinity to CM5 chip-immobilised full-length recombinant SARS-CoV-2 3CL protease expressed in Escherichia coli BL21 (DE3) cells assessed as dissociation constant by SPR analysis
In short: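 SPR at 25 °C in HBS-EP (10 mM HEPES pH 7.4, 150 mM NaCl, 3.0 mM EDTA, 0.05% Tween-20) with 5% DMSO. Protease immobilised at 8000–10000 RU. Compounds were run as an eight-concentration series, with 240 s association and 200 s dissociation. Surface washed with 50% DMSO each cycle.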

## C/N=c1\nc(-c2ccc(F)cc2)n(-c2ccccc2)s1
[1]
  IC50: 118 nM
[2]
  CC50: > 100000 nM
[3]
  IC50: > 100000 nM
[4]
  IC50: > 100000 nM
[5]
  IC50: > 50000 nM
[6]
  IC50: 448 nM
[7]
  EC50: 7250 nM

## CN=C(S)N=C(Nc1ccccc1)c1ccccc1
[1]
  IC50: 40000 nM
[8]
  deltaG: -11.4 kcal/mol

## C/N=c1\nc(-c2ccc(OC)cc2)n(-c2ccccc2)s1
[1]
  IC50: 165 nM

## FC1(F)CC(/N=c2\nc(-c3ccccc3)n(-c3ccccc3)s2)C1
[1]
  IC50: 323 nM

## C/N=c1\nc(-c2ccc(OC)cc2)n(-c2ccc(F)cc2)s1
[1]
  IC50: 373 nM

## C/N=c1\nc(-c2ccccc2)n(-c2ccc(F)cc2)s1
[1]
  IC50: 124 nM

## CCOc1ccc(-c2n/c(=N\C)sn2-c2ccc(F)cc2)cc1
[1]
  IC50: 462 nM
[2]
  CC50: > 100000 nM
[7]
  EC50: 14800 nM

## C/N=c1\nc(-c2ccccc2)n(-c2ccccc2)s1
[9]
  IC50: 409 nM
[10]
  IC50: 191 nM
[11]
  IC50: 302 nM
[12]
  IC50: 206 nM
[1]
  IC50: 193 nM
[3]
  IC50: > 100000 nM
[4]
  IC50: > 100000 nM
[8]
  deltaG: -13.9 kcal/mol
[13]
  Kd: 798 nM
[5]
  IC50: > 50000 nM
[6]
  IC50: 655 nM

## C/N=c1\nc(-c2ccc(Cl)cc2)n(-c2ccccc2)s1
[1]
  IC50: 136 nM

## C/N=c1\nc(-c2ccc(OC)cc2)n(-c2cc(F)c(F)c(F)c2)s1
[1]
  IC50: 582 nM
[2]
  CC50: > 100000 nM
[7]
  EC50: 9340 nM

## c1ccc(-c2n/c(=N\C3CC3)sn2-c2ccccc2)cc1
[1]
  IC50: 143 nM
